From ChEMBL document CHEMBL2440035, “Azetidines and spiro azetidines as novel P2 units in hepatitis C virus NS3 protease inhibitors” (Bioorg Med Chem Lett, 2013)

Columns and labels:
Vero = test: Cytotoxicity against african green monkey Vero cells; type: cell-based; conditions: chlorocebus sabaeus
Method in brief: (§1)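 Cytotoxicity was profiled in three cell types: primary human peripheral blood mononuclear (PBM) cells, CEM (a human T-cell-derived line) and Vero (African green monkey kidney epithelial cells).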

Hepatitis C virus [1] = test: Antiviral activity against Hepatitis C virus infected in human HuH7 cells assessed as viral RNA replication; type: functional, organism-based, Hepacivirus hominis; conditions: Huh-7
Method in brief: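 Subgenomic HCV replicon in Huh7 cells; inhibition of HCV RNA replication measured by extraction and amplification of HCV RNA. Each concentration run in triplicate and reported as mean; EC50 derived.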

CCRF-CEM = test: Cytotoxicity against human CEM cells; type: cell-based; method in brief: as §1
PBMC = test: Cytotoxicity against human PBMC; type: cell-based; method in brief: as §1
Huh-7 = test: Cytotoxicity against human HuH7 cells; type: cell-based
Method in brief: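 Huh7 cytotoxicity measured together with the replicon antiviral assay, by extraction and amplification of ribosomal RNA. Each concentration run in triplicate and reported as mean.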

Hepatitis C virus [2] = test: Ratio of EC50 for Hepatitis C virus genotype 1b NS3/4A protease V36M mutant to EC50 Hepatitis C virus genotype 1b wild type NS3/4A protease; design: species or system Hepatitis C virus subtype 1b
Method in brief: (§2)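 Genotype 1b NS3 protease enzyme panel: wild type plus resistance mutants A156T, R155K, D168V, V36M, A156S, V170A and D168A. […] Resistance is expressed as the fold increase of each mutant's value over the wild-type value.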

Prothrombin = Prothrombin (Homo sapiens, UniProt P00734); test: Inhibition of human thrombin
Hepatitis C virus [3] = test: Ratio of EC90 for Hepatitis C virus genotype 1b NS3/4A protease D168V mutant to EC90 Hepatitis C virus genotype 1b wild type NS3/4A protease; design: species or system Hepatitis C virus subtype 1b; method in brief: as §2
Hepatitis C virus [4] = test: Inhibition of Hepatitis C virus genotype 1b NS3/4A protease D168V mutant; design: species or system Hepatitis C virus subtype 1b
Method in brief: (§3)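 Panel of genotype 1b NS3 protease enzymes (wild type and mutants). IC50 and IC90 are averages ± standard error from 2 independent assays. Fold change versus wild type given in parentheses.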

Hepatitis C virus [5] = test: Inhibition of Hepatitis C virus genotype 1b NS3/4A protease V36M mutant; design: species or system Hepatitis C virus subtype 1b; method in brief: as §3
Hepatitis C virus [6] = test: Ratio of EC50 for Hepatitis C virus genotype 1b NS3/4A protease D168V mutant to EC50 Hepatitis C virus genotype 1b wild type NS3/4A protease; design: species or system Hepatitis C virus subtype 1b; method in brief: as §2
Plasminogen = Plasminogen (Homo sapiens, UniProt P00747); test: Inhibition of human plasmin
Hepatitis C virus [7] = test: Inhibition of Hepatitis C virus genotype 1b NS3/4A protease V170A mutant; design: species or system Hepatitis C virus subtype 1b; method in brief: as §3
Hepatitis C virus [8] = test: Ratio of EC90 for Hepatitis C virus genotype 1b NS3/4A protease A156T mutant to EC90 Hepatitis C virus genotype 1b wild type NS3/4A protease; design: species or system Hepatitis C virus subtype 1b; method in brief: as §2
Hepatitis C virus [9] = test: Inhibition of Hepatitis C virus genotype 1b wild type NS3/4A protease; design: species or system Hepatitis C virus subtype 1b; method in brief: as §3
[10] = target: T1, Neutrophil elastase (Homo sapiens) (UniProt P08246); test: (§4) Inhibition of human neutrophil elastase
T1 sequence (whole entry): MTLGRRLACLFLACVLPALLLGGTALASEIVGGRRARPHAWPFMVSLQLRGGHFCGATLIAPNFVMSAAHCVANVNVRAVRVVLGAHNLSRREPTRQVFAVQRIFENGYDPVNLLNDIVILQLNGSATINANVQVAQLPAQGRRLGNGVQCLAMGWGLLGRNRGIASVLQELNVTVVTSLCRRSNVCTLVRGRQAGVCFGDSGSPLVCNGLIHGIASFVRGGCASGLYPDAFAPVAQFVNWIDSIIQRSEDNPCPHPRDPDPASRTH

Neutrophil elastase = target: T2, Neutrophil elastase (Homo sapiens, UniProt P08246); test: as §4
T2 sequence (P08246 whole entry): T1 sequence (whole entry)

Hepatitis C virus [11] = test: Ratio of EC50 for Hepatitis C virus genotype 1b NS3/4A protease D168A mutant to EC50 Hepatitis C virus genotype 1b wild type NS3/4A protease; design: species or system Hepatitis C virus subtype 1b; method in brief: as §2
Hepatitis C virus [12] = test: Inhibition of Hepatitis C virus genotype 1b NS3/4A protease A156S mutant; design: species or system Hepatitis C virus subtype 1b; method in brief: as §3
Hepatitis C virus [13] = test: Ratio of EC50 for Hepatitis C virus genotype 1b NS3/4A protease A156S mutant to EC50 Hepatitis C virus genotype 1b wild type NS3/4A protease; design: species or system Hepatitis C virus subtype 1b; method in brief: as §2
Hepatitis C virus [14] = test: Inhibition of Hepatitis C virus genotype 1b NS3/4A protease D168A mutant; design: species or system Hepatitis C virus subtype 1b; method in brief: as §3
Hepatitis C virus [15] = test: Ratio of EC90 for Hepatitis C virus genotype 1b NS3/4A protease V36M mutant to EC90 Hepatitis C virus genotype 1b wild type NS3/4A protease; design: species or system Hepatitis C virus subtype 1b; method in brief: as §2
Cathepsin S = Cathepsin S (Homo sapiens, UniProt P25774); test: Inhibition of human cathepsin S
Hepatitis C virus [16] = test: Ratio of EC90 for Hepatitis C virus genotype 1b NS3/4A protease D168A mutant to EC90 Hepatitis C virus genotype 1b wild type NS3/4A protease; design: species or system Hepatitis C virus subtype 1b; method in brief: as §2
Hepatitis C virus [17] = test: Inhibition of Hepatitis C virus genotype 1b NS3/4A protease A156T mutant; design: species or system Hepatitis C virus subtype 1b; method in brief: as §3
Hepatitis C virus [18] = test: Inhibition of Hepatitis C virus genotype 1b NS3/4A protease R155K mutant; design: species or system Hepatitis C virus subtype 1b; method in brief: as §3
Hepatitis C virus [19] = test: Ratio of EC50 for Hepatitis C virus genotype 1b NS3/4A protease R155K mutant to EC50 Hepatitis C virus genotype 1b wild type NS3/4A protease; design: species or system Hepatitis C virus subtype 1b; method in brief: as §2
Hepatitis C virus [20] = test: Ratio of EC90 for Hepatitis C virus genotype 1b NS3/4A protease R155K mutant to EC90 Hepatitis C virus genotype 1b wild type NS3/4A protease; design: species or system Hepatitis C virus subtype 1b; method in brief: as §2
Hepatitis C virus [21] = test: Ratio of EC90 for Hepatitis C virus genotype 1b NS3/4A protease V170A mutant to EC90 Hepatitis C virus genotype 1b wild type NS3/4A protease; design: species or system Hepatitis C virus subtype 1b; method in brief: as §2

Plasminogen, sequence (P00747 97-580 limits assumed): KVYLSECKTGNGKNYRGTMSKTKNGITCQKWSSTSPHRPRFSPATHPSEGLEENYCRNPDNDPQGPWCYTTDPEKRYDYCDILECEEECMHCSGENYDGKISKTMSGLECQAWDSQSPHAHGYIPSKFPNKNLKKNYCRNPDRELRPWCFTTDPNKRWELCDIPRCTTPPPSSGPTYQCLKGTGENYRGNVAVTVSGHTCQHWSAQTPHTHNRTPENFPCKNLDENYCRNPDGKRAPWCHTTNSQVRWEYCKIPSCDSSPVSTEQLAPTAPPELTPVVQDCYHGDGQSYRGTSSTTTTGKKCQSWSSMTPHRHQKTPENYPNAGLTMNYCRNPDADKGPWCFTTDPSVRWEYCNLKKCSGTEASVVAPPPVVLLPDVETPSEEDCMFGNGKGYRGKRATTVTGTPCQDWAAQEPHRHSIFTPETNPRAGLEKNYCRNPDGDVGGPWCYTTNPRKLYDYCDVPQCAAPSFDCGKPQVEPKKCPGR
Plasminogen, sequence (P00747 581-810 limits assumed): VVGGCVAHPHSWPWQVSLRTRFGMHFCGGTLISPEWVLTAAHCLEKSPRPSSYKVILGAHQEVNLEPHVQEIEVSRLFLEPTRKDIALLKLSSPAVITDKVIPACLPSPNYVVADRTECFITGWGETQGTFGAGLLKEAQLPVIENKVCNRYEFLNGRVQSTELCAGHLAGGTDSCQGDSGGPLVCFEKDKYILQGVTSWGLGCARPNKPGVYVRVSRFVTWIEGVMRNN

CCCC(NC(=O)C1CCN1C(=O)[C@@H](NC(=O)[C@@H](NC(=O)c1cnccn1)C1CCCCC1)C(C)(C)C)C(=O)C(=O)NCCOC (stereo partly drawn)
CC50 (Vero): > 100 µM | EC50 (Hepatitis C virus [1]): > 10 µM | EC90 (Hepatitis C virus [1]): > 10 µM | CC50 (CCRF-CEM): 38 µM | CC50 (PBMC): > 100 µM | CC50 (Huh-7): > 10 µM

CCCC(NC(=O)C1N(C(=O)[C@@H](NC(=O)[C@@H](NC(=O)c2cnccn2)C2CCCCC2)C(C)(C)C)CC12CCCCC2)C(=O)C(=O)NC1CC1 (stereo partly drawn)
Ratio EC50 (Hepatitis C virus [2]): 8.8 | IC50 (Prothrombin): < 1 µM | IC90 (Prothrombin): < 1.7 µM | CC50 (Vero): 27 µM | Ratio (Hepatitis C virus [3]): 0.3 | EC50 (Hepatitis C virus [1]): 2.3 µM | EC90 (Hepatitis C virus [1]): 6.4 µM | EC50 (Hepatitis C virus [4]): 0.4 µM | EC90 (Hepatitis C virus [4]): 3.3 µM | EC50 (Hepatitis C virus [5]): 6.9 µM | EC90 (Hepatitis C virus [5]): 75 µM | CC50 (CCRF-CEM): 16 µM | Ratio EC50 (Hepatitis C virus [6]): 0.5 | IC50 (Plasminogen): > 100 µM | IC90 (Plasminogen): > 100 µM | EC50 (Hepatitis C virus [7]): > 1 µM | EC90 (Hepatitis C virus [7]): 8.7 µM | Ratio (Hepatitis C virus [8]): >10 | EC50 (Hepatitis C virus [9]): 0.78 µM | EC90 (Hepatitis C virus [9]): 9.81 µM | IC90 [10]: 85 µM | IC50 (Neutrophil elastase): 7.8 µM | Ratio EC50 (Hepatitis C virus [11]): 0.9 | CC50 (PBMC): 32 µM | EC50 (Hepatitis C virus [12]): 43 µM | EC90 (Hepatitis C virus [12]): > 100 µM | Ratio EC50 (Hepatitis C virus [13]): 55 | EC50 (Hepatitis C virus [14]): 0.72 µM | EC90 (Hepatitis C virus [14]): 8.2 µM | Ratio (Hepatitis C virus [15]): 7.6 | IC50 (Cathepsin S): > 100 µM | IC90 (Cathepsin S): > 100 µM | Ratio (Hepatitis C virus [16]): 0.8 | EC50 (Hepatitis C virus [17]): > 100 µM | EC90 (Hepatitis C virus [17]): > 100 µM | EC50 (Hepatitis C virus [18]): 5.5 µM | EC90 (Hepatitis C virus [18]): 64 µM | Ratio EC50 (Hepatitis C virus [19]): 7.1 | CC50 (Huh-7): > 10 µM | Ratio (Hepatitis C virus [20]): 6.6 | Ratio (Hepatitis C virus [21]): 0.9

CCCC(NC(=O)C1CCN1C(=O)[C@@H](NC(=O)[C@@H](NC(=O)c1cnccn1)C1CCCCC1)C(C)(C)C)C(=O)C(=O)NCCF (stereo partly drawn)
CC50 (Vero): > 100 µM | EC50 (Hepatitis C virus [1]): > 10 µM | EC90 (Hepatitis C virus [1]): > 10 µM | CC50 (CCRF-CEM): 52 µM | CC50 (PBMC): 80 µM | CC50 (Huh-7): > 10 µM

CCCC(NC(=O)C1N(C(=O)[C@@H](NC(=O)C2CCCCC2)C(C)(C)C)CC12Cc1ccccc1C2)C(=O)C(=O)NC1CC1 (stereo partly drawn)
CC50 (Vero): 43 µM | EC50 (Hepatitis C virus [1]): > 10 µM | EC90 (Hepatitis C virus [1]): > 10 µM | CC50 (CCRF-CEM): 22 µM | CC50 (PBMC): 31 µM | CC50 (Huh-7): 10 µM

CC(C)(C)NC(=O)N[C@H](C(=O)N1C[C@H]2[C@@H]([C@H]1C(=O)NC(CC1CCC1)C(=O)C(N)=O)C2(C)C)C(C)(C)C (stereo partly drawn) [BOCEPREVIR]
IC50 (Prothrombin): < 1 µM | IC90 (Prothrombin): < 1.4 µM | CC50 (Vero): > 100 µM | EC50 (Hepatitis C virus [1]): 0.01 µM | EC90 (Hepatitis C virus [1]): 0.03 µM | EC90 (Hepatitis C virus [4]): 0.9 µM | EC90 (Hepatitis C virus [5]): 5.6 µM | CC50 (CCRF-CEM): > 100 µM | IC50 (Plasminogen): > 100 µM | IC90 (Plasminogen): > 100 µM | EC90 (Hepatitis C virus [7]): 7.7 µM | EC90 (Hepatitis C virus [9]): 1 µM | IC90 [10]: > 100 µM | IC50 (Neutrophil elastase): ≥ 100 µM | CC50 (PBMC): > 100 µM | EC90 (Hepatitis C virus [12]): ≥ 100 µM | EC90 (Hepatitis C virus [14]): 4.7 µM | IC50 (Cathepsin S): > 100 µM | IC90 (Cathepsin S): > 100 µM | EC90 (Hepatitis C virus [17]): > 100 µM | EC90 (Hepatitis C virus [18]): 4.8 µM | CC50 (Huh-7): > 10 µM

CC(C)(C)[C@H](NC(=O)[C@@H](NC(=O)c1cnccn1)C1CCCCC1)C(=O)N1CC2(Cc3ccccc3C2)C1C(=O)NC(CC1CCC1)C(=O)C(=O)NC1CC1 (stereo partly drawn)
CC50 (Vero): > 100 µM | EC50 (Hepatitis C virus [1]): 0.7 µM | EC90 (Hepatitis C virus [1]): 1 µM | CC50 (CCRF-CEM): 43 µM | CC50 (PBMC): 29 µM

CCCC(NC(=O)C1N(C(=O)[C@@H](NC(=O)CC(C)(C)C)C(C)(C)C)CC12Cc1ccccc1C2)C(=O)C(=O)NC1CC1 (stereo partly drawn)
CC50 (Vero): 46 µM | EC50 (Hepatitis C virus [1]): > 10 µM | EC90 (Hepatitis C virus [1]): > 10 µM | CC50 (CCRF-CEM): 35 µM | CC50 (PBMC): 44 µM | CC50 (Huh-7): > 10 µM

CCCC(NC(=O)C1N(C(=O)[C@@H](NC(=O)NC2CCCCC2)C(C)(C)C)CC12Cc1ccccc1C2)C(=O)C(=O)NC1CC1 (stereo partly drawn)
CC50 (Vero): 44 µM | EC50 (Hepatitis C virus [1]): 8.9 µM | EC90 (Hepatitis C virus [1]): 30 µM | CC50 (PBMC): 30 µM | CC50 (Huh-7): 8.2 µM

CCCC(NC(=O)C1CCN1C(=O)[C@@H](NC(=O)[C@@H](NC(=O)c1cnccn1)C1CCCCC1)C(C)(C)C)C(=O)C(=O)NC1CC1 (stereo partly drawn)
CC50 (Vero): > 100 µM | EC50 (Hepatitis C virus [1]): > 10 µM | EC90 (Hepatitis C virus [1]): > 10 µM | CC50 (CCRF-CEM): > 100 µM | CC50 (PBMC): > 100 µM | CC50 (Huh-7): > 10 µM
